A selection: hits, their analogues and other compounds. The true share with any hit is near 1.6%.
TCR-CD3 inh: inhibitors of human TCR-CD3 interaction | TAMRA-labeled TCR probe fluorescence, biochemical | inhibition, % at 9.4 µM | actives 0.37% (n = 360,000) | AID 651800;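 note: recombinant mutant TCR 2C K166C tagged with TAMRA read by polarization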
DAGLB inh: blocks human DAGLB lipase activity; Q8NCG7; HEK293T DAGLB membrane lysate, EnzChek fluorogenic substrate; inhibition, % at 5.17 µM; actives 0.059% (n = 340,000); in the data active = inhibition above about 34%
mABHD4 FP: inhibitors of mouse ABHD4. AID 720543. Q8VD66. actives 0.54% (n = 370,000). inhibition, % at 8.92 µM. purified mABHD4, FP-Rh probe fluorescence polarization;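 active = inhibition exceeding the mean over every tested compound plus 3 SD, cut at about 30% in these data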
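Assay system: wild-type mouse ABHD4 protein; compound: single nominal dose of 8.92 µM, 0.89% DMSO final; schedule: 45 min + 60 min at 25 °C; measured by: FP readout, ex 525 nm / em 598 nm; evaluation: % inhibition of FP-Rh probe binding versus controls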
SIAE inh: blocks human sialic acid acetylesterase; actives 0.69% (n = 370,000); SIAE FP-Rh probe binding, fluorescence polarization; inhibition, % at 9.66 µM; Q9HAT2;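 active = inhibition above a cutoff: mean of compounds within the control limits plus 3 SD of those, cut at about 17% in these data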
HTRA1 inhibitor: HTRA1 (human) protease inhibition; recombinant HTRA1, FP-rhodamine activity-based probe, fluorescence polarization; inhibition, % at 5.96 µM; actives 0.5% (n = 340,000); in the data active = inhibition above about 36%
Target sequence (Q92743 whole entry, looked up): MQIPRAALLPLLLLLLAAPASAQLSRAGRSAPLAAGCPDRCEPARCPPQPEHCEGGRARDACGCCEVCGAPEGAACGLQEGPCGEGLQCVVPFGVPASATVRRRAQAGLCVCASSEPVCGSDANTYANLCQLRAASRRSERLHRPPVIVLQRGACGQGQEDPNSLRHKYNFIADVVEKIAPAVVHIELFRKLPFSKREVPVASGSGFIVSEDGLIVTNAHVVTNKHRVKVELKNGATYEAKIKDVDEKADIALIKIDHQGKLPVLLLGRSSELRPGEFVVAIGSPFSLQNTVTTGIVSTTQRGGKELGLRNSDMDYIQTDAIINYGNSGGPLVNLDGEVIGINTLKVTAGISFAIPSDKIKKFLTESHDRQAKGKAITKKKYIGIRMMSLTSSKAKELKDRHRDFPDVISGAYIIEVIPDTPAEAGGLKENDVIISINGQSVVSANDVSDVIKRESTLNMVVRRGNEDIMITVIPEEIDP
HTRA1 inh conf: HTRA1 (human) inhibition, confirmation; shares compounds with HTRA1 inhibitor; inhibition, % at 5.96 µM; recombinant HTRA1, FP-rhodamine activity-based probe, fluorescence polarization; actives 66% (n = 1,600);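 active = mean inhibition over three repeats above a set limit taken from the earlier primary screen, cut at about 37% in these data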;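 note: inhibitors block probe binding so polarization drops and inhibition rises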
BSA TAMRA ctr: counter-screen for TCR-CD3 interaction inhibitors: BSA probe | shares compounds with TCR-CD3 inh | TAMRA-labeled BSA probe fluorescence counterscreen | inhibition, % at 9.4 µM | actives 10% (n = 1,200) | AID 652035; in the data active = inhibition above about 23%
TCR-CD3 conf: confirmation of human TCR-CD3 interaction inhibitors; shares compounds with TCR-CD3 inh; TAMRA-labeled TCR probe fluorescence binding assay; inhibition, % at 9.4 µM; actives 48% (n = 1,200)
mABHD4 conf: confirmation of mouse ABHD4 inhibitors; shares compounds with mABHD4 FP; purified mABHD4, FP-Rh probe fluorescence polarization; actives 55% (n = 1,800); inhibition, % at 8.92 µM;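 active = mean inhibition across replicates above the hit cutoff set in the primary screen, cut at about 30% in these data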
Each line names hits and unclear results; the compound was inactive in the other large screens (follow-up assays come after a bar, where shown). Cut-off read from the data, not from the text of the source, unless noted: active = inhibition above about 19%; inactive = the rest.

O=C(Cc1cccs1)NC1CCCCN(Cc2ccc(Cl)cc2)C1=O (stereo not drawn)	none (no result: TCR-CD3 inh, DAGLB inh, HTRA1 inhibitor)
CC(Nc1cccc2ccccc12)C(=O)N/N=C/c1ccccn1 (stereo not drawn)	mABHD4 FP 48, HTRA1 inhibitor 46 | HTRA1 inh conf inactive | mABHD4 conf inactive
O=C(NCCc1ccccc1)OCc1cn(Cc2ccccc2F)nn1	none (no result: TCR-CD3 inh, DAGLB inh, HTRA1 inhibitor)
CCOC(=O)c1c2c(n(Cc3ccccc3)c1C)C(=O)C(=O)c1ccccc1-2	mABHD4 FP 39, HTRA1 inhibitor 46 | HTRA1 inh conf 43 | mABHD4 conf 54
CCN=c1scc(C)n1/N=C/c1ccc(O)c(O)c1O	TCR-CD3 inh 27, mABHD4 FP 60, HTRA1 inhibitor 60 | HTRA1 inh conf 81 | BSA TAMRA ctr inactive | TCR-CD3 conf 41 | mABHD4 conf 49
O=C(CCNC(=O)c1ccccc1)NNC(=O)c1ccccc1Br	none
COC(=O)C1=C(C)N(Cc2ccccc2C(F)(F)F)C(=NCc2ccc3c(c2)OCO3)NC1c1ccccc1C(F)(F)F (stereo not drawn)	none (no result: DAGLB inh, HTRA1 inhibitor)
Cc1[nH]c2ccccc2c1/C=N/Nc1ccccc1[N+](=O)[O-]	mABHD4 FP 59, HTRA1 inhibitor 68 | HTRA1 inh conf 74 | mABHD4 conf 73
O=C1CC(N(O)c2ccccc2)C(=O)N1c1cc(Cl)cc(Cl)c1 (stereo not drawn)	TCR-CD3 inh 25, mABHD4 FP 45, HTRA1 inhibitor 40 | HTRA1 inh conf inactive | BSA TAMRA ctr inactive | TCR-CD3 conf inactive | mABHD4 conf inactive
Oc1cc(CNCc2ccccc2)c(O)cc1CNCc1ccccc1	mABHD4 FP 41, HTRA1 inhibitor 57 | HTRA1 inh conf 52 | mABHD4 conf 58
O=C1COc2ccc(C(=O)COC(=O)c3ccco3)cc2N1	none
COc1ccc(-c2nc3ccccn3c2NCc2ccc3c(c2)OCO3)cc1	none
O=C(CSc1nnc(-c2ccc(Cl)cc2)n1C1CCCCC1)NN=Cc1c(O)ccc2ccccc12	none (no result: TCR-CD3 inh, DAGLB inh, HTRA1 inhibitor)
COc1ccc(OC)c(NC(=O)COc2cc(O)c3c(c2)OC(C)(C)CC3=O)c1	none (no result: DAGLB inh, HTRA1 inhibitor)
Cc1ccc(NC(=S)NNc2ncc(C(F)(F)F)cc2Cl)c(C)c1	none
O=C(NCc1ccccc1)[C@H]1CCCN1C(=O)[C@H]1CCCN1C(=O)c1ccc(F)cc1F	none (no result: DAGLB inh, HTRA1 inhibitor)
Cc1ccc(Cn2cc(CN3[C@H](C)COc4cc(Br)ccc4S3(=O)=O)nn2)cc1	none (no result: TCR-CD3 inh, DAGLB inh, HTRA1 inhibitor)
Cc1cc(C(=O)N/N=C/c2ccc(O)c(O)c2O)c(C)n1-c1ccccc1	TCR-CD3 inh 30, mABHD4 FP 61, HTRA1 inhibitor 67 | HTRA1 inh conf 67 | BSA TAMRA ctr inactive | TCR-CD3 conf 29 | mABHD4 conf 47
COc1ccc(/C=N\NC(=O)c2ccccc2Br)cc1COc1ccccc1	none
Cc1ccc(C)n1-c1ccc(N(C)C)cc1	mABHD4 FP 32, HTRA1 inhibitor 38 | HTRA1 inh conf 40 | mABHD4 conf inactive
COc1cc([N+](=O)[O-])cc(/C=N/NC(=O)c2ccc(C)nc2)c1O	none
O[C@H](COc1cccc(F)c1)CN1CCC(C(O)(c2ccccc2)c2ccccc2)CC1	none (no result: TCR-CD3 inh, DAGLB inh, HTRA1 inhibitor)
Nc1n[nH]c2cc(=O)n(-c3cccc(C(F)(F)F)c3)nc12	none
O=c1cc2c(=O)oc3cc(O)c(O)oc3c2c(O)c1O	TCR-CD3 inh 26, mABHD4 FP 42, HTRA1 inhibitor 47 | HTRA1 inh conf 38 | BSA TAMRA ctr inactive | TCR-CD3 conf 19 | mABHD4 conf 34
Nn1c(SCC(=O)N2c3ccccc3Sc3ccc(Cl)cc32)nnc1-c1n[nH]c2c1CCC2	none (no result: TCR-CD3 inh, DAGLB inh, HTRA1 inhibitor)
Oc1ccccc1CNc1cccc2cccnc12	mABHD4 FP 47, HTRA1 inhibitor 39 | HTRA1 inh conf inactive | mABHD4 conf inactive
C[C@H]1[C@@H](N)CC[C@@]23CCCN2C(=O)CCC[C@@H]13	none (no result: TCR-CD3 inh, DAGLB inh, HTRA1 inhibitor)
CO[C@H]1/C=C/O[C@@]2(C)Oc3c(C)c(O)c4c(O)c(c(C=NN5CCN(C)CC5)c(O)c4c3C2=O)NC(=O)/C(C)=C\C=C\[C@H](C)[C@H](O)[C@@H](C)[C@@H](O)[C@@H](C)[C@H](OC(C)=O)[C@@H]1C	mABHD4 FP 35, HTRA1 inhibitor 36 | HTRA1 inh conf inactive | mABHD4 conf inactive
COc1ccc2c(c1)c(=O)oc1c(C)c(OCc3ccc(C(=O)O)cc3)ccc12	none (no result: TCR-CD3 inh, mABHD4 FP, SIAE inh)
Cc1ccc(N2NC(=O)/C(=C\c3cc4c(cc3[N+](=O)[O-])OCO4)C2=O)cc1C	mABHD4 FP 47, HTRA1 inhibitor 63 | HTRA1 inh conf 37 | mABHD4 conf 47
C=CCN1[C@H](CC(C)C)COc2cc(F)ccc2S1(=O)=O	none (no result: TCR-CD3 inh, DAGLB inh, HTRA1 inhibitor)
O=C(NCC(=O)N1CCN(c2ncccn2)CC1)c1ccccc1F	none
Cc1ccc(NC2=C(NC(=O)c3ccccc3)C(=O)c3ccccc3C2=O)cc1Cl	mABHD4 FP 30, HTRA1 inhibitor 44 | HTRA1 inh conf 42 | mABHD4 conf 50
O=[N+]([O-])c1ccc(/C=N/NS(=O)(=O)c2ccc(Cl)cc2)o1	none
O=C(NCc1ccccc1)c1ccc2nc(-c3ccco3)c(-c3ccco3)nc2c1	TCR-CD3 inh 22, mABHD4 FP 54, SIAE inh 34, HTRA1 inhibitor 63 | HTRA1 inh conf inactive | BSA TAMRA ctr inactive | TCR-CD3 conf 24 | mABHD4 conf 38
CC(C)N1Cc2nnn(Cc3ccccc3)c2-c2cc(N3CCCC3)ccc2S1(=O)=O	none (no result: TCR-CD3 inh, DAGLB inh, HTRA1 inhibitor)
O=C(O)c1cccc(N/N=C(\N=Nc2ccccc2)c2ccccc2)c1	mABHD4 FP 72, HTRA1 inhibitor 59 | HTRA1 inh conf 74 | mABHD4 conf 104
NC(=S)NNc1cccc2cccnc12	TCR-CD3 inh 19, mABHD4 FP 32, HTRA1 inhibitor 46 | HTRA1 inh conf inactive | BSA TAMRA ctr inactive | TCR-CD3 conf inactive | mABHD4 conf 52
Oc1cc(CNC2CCCCC2)c(O)cc1CNC1CCCCC1	mABHD4 FP 38, HTRA1 inhibitor 48 | HTRA1 inh conf 64 | mABHD4 conf 56
COc1cc2c(cc1OC)C(=O)C(c1ccc3c(c1)OCO3)CC2 (stereo not drawn)	none
CCNc1ccccc(C(=O)/C=C/c2ccc3c(c2)OCO3)c1=O	mABHD4 FP 41, HTRA1 inhibitor 36 | HTRA1 inh conf inactive | mABHD4 conf inactive
CC1=NN(c2ccc(C)cc2)C(=O)/C1=C/c1ccc(-c2cc([N+](=O)[O-])ccc2O)o1	mABHD4 FP 31, HTRA1 inhibitor 46 | HTRA1 inh conf 53 | mABHD4 conf 53

From PubChem
